Converted amounts (≈) assume the structure as drawn.
How the values were obtained:
HEK293 = assay: Cytotoxicity against HEK293 cells assessed as growth inhibition after 72 hrs by Cell-Titer Glo assay; assay type: cell-based; conditions: Homo sapiens, HEK293, 72 h
In short: (§1)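 Human cell lines (Raji Burkitt's lymphoma, BJ immortalized foreskin fibroblast, HEK293 embryonic kidney, HepG2) exposed 72 h to a 10-point threefold dilution series by pin transfer, lowest final 0.5 nM, final DMSO 0.2%; proliferation run in triplicate, EC50 derived.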

[1] = Kinetic solubility in PBS buffer at pH 7.4 after 18 hrs by UV-spectroscopic analysis; assay type: physicochemical; conditions: for solubility kinetic at 18 h: PBS buffer, pH 7.4, read-out: Kinetic_solubility
HepG2 = assay: Cytotoxicity against human HepG2 cells assessed as growth inhibition after 72 hrs by Cell-Titer Glo assay; assay type: cell-based; conditions: HepG2, 72 h; in short: as §1
Raji = assay: Cytotoxicity against human Raji cells assessed as growth inhibition after 72 hrs by Cell-Titer Glo assay; assay type: cell-based; in short: as §1
BJ = assay: Cytotoxicity against human BJ cells assessed as growth inhibition after 72 hrs by Cell-Titer Glo assay; assay type: cell-based; in short: as §1
[2] = tested on: Trypanosoma brucei brucei; assay: Antitrypanosomal activity against Trypanosoma brucei brucei assessed as parasite growth inhibition after 48 hrs by Cell-Titer Glo assay; assay type: functional, organism-based
[3] = Permeability of the compound by PAMPA; assay type: ADME; conditions: for Papp: read-out: permeability
In short: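 Passive permeability by parallel artificial membrane assay (pION implementation), measured against PBS pH 7.4 sink buffer.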

[4] = tested on: Trypanosoma brucei rhodesiense; assay: Antitrypanosomal activity against wild type Trypanosoma brucei rhodesiense STIB900 assessed as parasite growth inhibition after 48 hrs by Cell-Titer Glo assay; assay type: functional, organism-based; conditions: STIB900, 48 h
In short: (§2)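 Parasites exposed to a 10-point threefold dilution series added by pin transfer, lowest final concentration 0.5 nM, final DMSO 0.2%; EC50 from the series, mean of two experiments.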

[5] = Half life in mouse liver microsomes; assay type: ADME, Microsome
[6] = Half life in human liver microsomes; assay type: ADME, Microsome
[7] = tested on: Trypanosoma brucei gambiense; assay: Antitrypanosomal activity against Trypanosoma brucei gambiense STIB930 assessed as parasite growth inhibition after 48 hrs by Cell-Titer Glo assay; assay type: functional, organism-based; conditions: STIB930, 48 h; in short: as §2
[8] = tested on: Trypanosoma brucei brucei; assay: Antitrypanosomal activity against Trypanosoma brucei brucei assessed as parasite growth inhibition; assay type: functional, organism-based

O=C(Nc1cccc(-c2nc3ccccc3s2)c1)c1cccnc1Cl
EC50 (HEK293): > 25 µM | solubility kinetic at 18 h [1]: 0.52 µM (≈ 0.19 µg/mL) | EC50 (HepG2): > 25 µM | EC50 (Raji): > 25 µM | EC50 (BJ): > 25 µM | EC50 [2]: 25 µM | Papp [3]: 677 ×10⁻⁶ cm/s

Cc1ccc(-c2nc3ccccc3s2)cc1NC(=O)c1cnccc1Cl
EC50 (HEK293): > 25 µM | EC50 [4]: 0.055 µM | solubility kinetic at 18 h [1]: 0.14 µM (≈ 0.0532 µg/mL) | EC50 (HepG2): > 25 µM | EC50 (Raji): > 25 µM | half-life [5]: 0.58 h | EC50 (BJ): > 25 µM | EC50 [2]: 0.058 µM | half-life [6]: 3.7 h | EC50 [7]: 0.058 µM | Papp [3]: 791 ×10⁻⁶ cm/s

O=C(Nc1ccc(F)c(-c2nc3ccccc3s2)c1)c1cnccc1Cl
EC50 (HEK293): > 25 µM | EC50 [4]: 0.018 µM | solubility kinetic at 18 h [1]: 0.08 µM (≈ 0.0307 µg/mL) | EC50 (HepG2): > 25 µM | EC50 (Raji): > 25 µM | half-life [5]: > 4 h | EC50 (BJ): > 25 µM | EC50 [2]: 0.12 µM | half-life [6]: > 4 h | EC50 [7]: 0.038 µM | Papp [3]: 21 ×10⁻⁶ cm/s

CN(C)CCC(=O)Nc1cccc(-c2nc3ccccc3s2)c1
EC50 (HEK293): > 25 µM | solubility kinetic at 18 h [1]: 56 µM (≈ 18.2 µg/mL) | EC50 (HepG2): 21 µM | EC50 (Raji): > 25 µM | EC50 (BJ): > 25 µM | EC50 [2]: > 33 µM | permeability [3]: 2080 ×10⁻⁶ cm/s

O=C(Nc1cc(-c2nc3ccccc3o2)ccc1F)c1cnccc1Cl
EC50 (HEK293): > 25 µM | solubility kinetic at 18 h [1]: 0.13 µM (≈ 0.0478 µg/mL) | EC50 (HepG2): > 25 µM | EC50 (Raji): > 25 µM | EC50 (BJ): > 25 µM | EC50 [2]: 0.44 µM | Papp [3]: 258 ×10⁻⁶ cm/s

O=C(Nc1ccc(F)c(-c2nc3ccccc3o2)c1)c1cnccc1Cl
EC50 (HEK293): > 25 µM | EC50 [4]: 0.05 µM | solubility kinetic at 18 h [1]: 0.67 µM (≈ 0.246 µg/mL) | EC50 (HepG2): > 25 µM | EC50 (Raji): > 25 µM | EC50 (BJ): > 25 µM | EC50 [2]: 0.12 µM | EC50 [7]: 0.12 µM | Papp [3]: 305 ×10⁻⁶ cm/s

Cc1ccc(-c2nc3ccccc3s2)cc1NC(=O)c1cc([N+](=O)[O-])c(N2CCNCC2)cc1Cl
EC50 [8]: 0.027 µM

O=C(Nc1cc(-c2nc3ccccc3s2)ccc1F)c1cnccc1Cl
EC50 (HEK293): > 25 µM | solubility kinetic at 18 h [1]: 0.18 µM (≈ 0.0691 µg/mL) | EC50 (HepG2): > 25 µM | EC50 (Raji): > 25 µM | EC50 (BJ): > 25 µM | EC50 [2]: 0.18 µM | Papp [3]: 306 ×10⁻⁶ cm/s

C/C=C/C(=O)Nc1cccc(-c2nc3ccccc3s2)c1
EC50 (HEK293): > 25 µM | solubility kinetic at 18 h [1]: 0.11 µM (≈ 0.0324 µg/mL) | EC50 (HepG2): > 25 µM | EC50 (Raji): > 25 µM | EC50 (BJ): > 25 µM | EC50 [2]: > 33 µM | permeability [3]: 1640 ×10⁻⁶ cm/s

O=C(Nc1ccc(Cl)cc1)c1cc([N+](=O)[O-])ccc1Cl
EC50 (HEK293): > 25 µM | solubility kinetic at 18 h [1]: 3 µM (≈ 0.933 µg/mL) | EC50 (HepG2): > 25 µM | EC50 (Raji): > 25 µM | EC50 (BJ): > 25 µM | EC50 [2]: 0.92 µM | Papp [3]: 536 ×10⁻⁶ cm/s

COc1ccc(-c2nc3ccccc3o2)cc1NC(=O)c1cnccc1Cl
EC50 (HEK293): > 25 µM | solubility kinetic at 18 h [1]: 1.68 µM (≈ 0.638 µg/mL) | EC50 (HepG2): > 25 µM | EC50 (Raji): > 25 µM | EC50 (BJ): > 25 µM | EC50 [2]: 0.2 µM | Papp [3]: 391 ×10⁻⁶ cm/s

O=C(Nc1cccc(-c2nc3ccccc3s2)c1)c1cc([N+](=O)[O-])cnc1Cl
EC50 (HEK293): > 25 µM | solubility kinetic at 18 h [1]: 0.45 µM (≈ 0.185 µg/mL) | EC50 (HepG2): > 25 µM | EC50 (Raji): 8.4 µM | EC50 (BJ): > 25 µM | EC50 [2]: 13 µM | Papp [3]: 42 ×10⁻⁶ cm/s

CC(C)(CCl)C(=O)Nc1cccc(-c2nc3ccccc3s2)c1
EC50 (HEK293): > 25 µM | Kinetic_solubility ([1]; buffer, pH 7.4, 18 h, BLD = below limit of detection): BLD | EC50 (HepG2): > 25 µM | EC50 (Raji): > 25 µM | EC50 (BJ): > 25 µM | EC50 [2]: > 33 µM | Papp [3]: 891 ×10⁻⁶ cm/s

C=C(C)C(=O)Nc1cccc(-c2nc3ccccc3s2)c1
EC50 (HEK293): > 25 µM | solubility kinetic at 18 h [1]: 0.42 µM (≈ 0.124 µg/mL) | EC50 (HepG2): > 25 µM | EC50 (Raji): > 25 µM | EC50 (BJ): > 25 µM | EC50 [2]: > 33 µM | Papp [3]: 987 ×10⁻⁶ cm/s

O=C(O)/C=C/C(=O)Nc1cccc(-c2nc3ccccc3s2)c1
EC50 (HEK293): > 25 µM | solubility kinetic at 18 h [1]: 56 µM (≈ 18.2 µg/mL) | EC50 (HepG2): > 25 µM | EC50 (Raji): > 25 µM | EC50 (BJ): > 25 µM | EC50 [2]: > 33 µM | Papp [3]: 4 ×10⁻⁶ cm/s

O=C(Nc1cccc(-c2nc3ccccc3s2)c1)c1ccncc1Cl
EC50 (HEK293): > 25 µM | solubility kinetic at 18 h [1]: 0.32 µM (≈ 0.117 µg/mL) | EC50 (HepG2): > 25 µM | EC50 (Raji): > 25 µM | EC50 (BJ): > 25 µM | EC50 [2]: 24 µM | Papp [3]: 563 ×10⁻⁶ cm/s

CC(Cl)C(=O)Nc1cccc(-c2nc3ccccc3s2)c1 (stereo not drawn)
EC50 (HEK293): > 25 µM | solubility kinetic at 18 h [1]: 0.83 µM (≈ 0.263 µg/mL) | EC50 (HepG2): > 25 µM | EC50 (Raji): > 25 µM | EC50 (BJ): > 25 µM | EC50 [2]: 1.2 µM | Papp [3]: 769 ×10⁻⁶ cm/s

O=C(CCl)Nc1cccc(-c2nc3ccccc3s2)c1
EC50 (HEK293): 10 µM | solubility kinetic at 18 h [1]: 1 µM (≈ 0.303 µg/mL) | EC50 (HepG2): 16 µM | EC50 (Raji): 1.7 µM | EC50 (BJ): 8.5 µM | EC50 [2]: 0.12 µM | Papp [3]: 660 ×10⁻⁶ cm/s

C=CC(=O)Nc1cccc(-c2nc3ccccc3s2)c1
EC50 (HEK293): > 25 µM | solubility kinetic at 18 h [1]: 0.18 µM (≈ 0.0505 µg/mL) | EC50 (HepG2): > 25 µM | EC50 (Raji): > 25 µM | EC50 (BJ): > 25 µM | EC50 [2]: > 33 µM | Papp [3]: 797 ×10⁻⁶ cm/s

O=C(Nc1cccc(-c2nc3ccccc3s2)c1)c1ccc(Cl)nc1Cl
EC50 (HEK293): > 25 µM | solubility kinetic at 18 h [1]: 0.35 µM (≈ 0.14 µg/mL) | EC50 (HepG2): > 25 µM | EC50 (Raji): > 25 µM | EC50 (BJ): > 25 µM | EC50 [2]: 11 µM | Papp [3]: 104 ×10⁻⁶ cm/s

COc1ccc(-c2nc3ccccc3s2)cc1NC(=O)c1cnccc1Cl
EC50 (HEK293): > 25 µM | solubility kinetic at 18 h [1]: 0.34 µM (≈ 0.135 µg/mL) | EC50 (HepG2): > 25 µM | EC50 (Raji): 13 µM | EC50 (BJ): > 25 µM | EC50 [2]: 0.12 µM | Papp [3]: 121 ×10⁻⁶ cm/s

O=C(Nc1cccc(-c2nc3ccccc3s2)c1)c1ccnc(Cl)c1
EC50 (HEK293): > 25 µM | solubility kinetic at 18 h [1]: 0.74 µM (≈ 0.271 µg/mL) | EC50 (HepG2): > 25 µM | EC50 (Raji): > 25 µM | EC50 (BJ): > 25 µM | EC50 [2]: 20 µM | Papp [3]: 478 ×10⁻⁶ cm/s

Cc1ccc(-c2nc3ccccc3o2)cc1NC(=O)c1cnccc1Cl
EC50 (HEK293): > 25 µM | EC50 [4]: 0.12 µM | solubility kinetic at 18 h [1]: 0.51 µM (≈ 0.186 µg/mL) | EC50 (HepG2): > 25 µM | EC50 (Raji): > 25 µM | EC50 (BJ): > 25 µM | EC50 [2]: 0.18 µM | EC50 [7]: 0.17 µM | Papp [3]: 646 ×10⁻⁶ cm/s

O=C(Nc1cccc(-c2nc3ccccc3s2)c1)c1cnc(Cl)s1
EC50 (HEK293): > 25 µM | solubility kinetic at 18 h [1]: 0.94 µM (≈ 0.35 µg/mL) | EC50 (HepG2): > 25 µM | EC50 (Raji): > 25 µM | EC50 (BJ): > 25 µM | EC50 [2]: 18 µM | Papp [3]: 133 ×10⁻⁶ cm/s

O=C(Nc1cccc(-c2nc3ccccc3s2)c1)c1cnccc1Cl
EC50 (HEK293): > 25 µM | EC50 [4]: 0.062 µM | solubility kinetic at 18 h [1]: 0.32 µM (≈ 0.117 µg/mL) | EC50 (HepG2): > 25 µM | EC50 (Raji): 12 µM | EC50 (BJ): > 25 µM | EC50 [2]: 0.3 µM | EC50 [7]: 0.061 µM | Papp [3]: 732 ×10⁻⁶ cm/s
